Screening data from PubChem.
The list is not random: actives were taken first. Their share in the collection is about 2%.
HCV NS3 hel inh – HCV NS3 helicase inhibition. inhibition, % at 10.9 µM. NS3 helicase DNA unwinding, Cy5 molecular beacon fluorescence. hit rate 0.56% among 290,000;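 active = inhibition above the mean of all tested compounds plus 3 SD, set per campaign, cut at about 35% in these data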;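 also: 0% = DMSO wells and 100% = thioflavine S control wells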
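Test system: hepatitis C virus NS3 helicase domain fragment enzyme. Also added: annealed dual-labelled DNA beacon duplex, ATP-started. Timing: 60 min unwinding reaction at 25 °C after ATP addition. Technique: Cy5 fluorescence. Measure: % inhibition of unwinding.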
core dimer inh – blocks dimerization of HCV core protein; AID 1899; hit rate 0.33% among 300,000; inhibition, % at 5 µM; TR-FRET GST/Flag-core106 dimerization, 1536-well;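 active = inhibition above the mean of all tested compounds plus 3 SD, set per screening campaign, cut at about 45% in these data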
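Material: GST/Flag-tagged HCV core106 proteins. Incubation: 4 h, 22.5 °C incubation. Read-out basis: inhibition (%) from 671 over 617 nm ratio. Measured by: TR-FRET, excitation 340 nm, emission 617 and 671 nm.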
PABP polyA inh – blocks human PABP binding to poly(A) RNA | hit rate 1% among 290,000 | inhibition, % at 35 µM | fluorescence polarization;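 also: calls also rest on retests at 20 µM and on dose response follow-up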
MLLE-PAM2 inh – blocks PAM2 peptide binding to the PABP1 MLLE domain | hit rate 0.36% among 360,000 | AID 588489 | GST-MLLE / FITC-PAM2 fluorescence polarization | inhibition, % at 20 µM; in the data active = inhibition above about 35%, passing the limit was not always enough;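 also: plate controls were DMSO wells with GST-MLLE for no effect and wells lacking GST-MLLE protein for full effect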
FID counter – displaces DNA intercalator in HCV helicase counter-screen. DNA fluorescent intercalator displacement, fluorescence. inhibition, % at 7.9 µM. hit rate 0.17% among 290,000. AID 1845; in the data active = inhibition above about 37%;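 also: 0% = vehicle and 100% = reference compound; higher means more ethidium bromide displaced from hairpin DNA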
eIF4H inh – inhibitors of RNA binding by human eIF4H | Q15056 | eIF4H fluorescence polarization binding assay | inhibition, % at 35 µM | hit rate 0.94% among 290,000 | AID 2012;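 also: calls also rest on retests at 20 µM and on dose response follow-up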
* hit, by the source's call; ? = inconclusive; / = no result given; + = active, no number. Unless noted, no rule for the calls is given here.

SMILES	HCV NS3 hel inh	core dimer inh	PABP polyA inh	MLLE-PAM2 inh	FID counter	eIF4H inh
Nc1nonc1C(=O)NCCNCc1ccccc1OCc1ccccc1F	-9.5	-8.2	-6.6	-1.8	20.6	-3.1
Cc1csc(NC(=O)c2ccc(C(=O)Nc3nc(C)cs3)cc2)n1	-1.2	4.5	3.5*	/	-8.8	?
CCN(CC)c1ccc(N=Cc2ccc(N(CC)CC)cc2O)cc1	35.2	-2.5	13.0	-123.4	-3.3	17.1
Cc1cccc(S(=O)(=O)NC(=O)C2(C)CCN2C(=O)c2sccc2C)c1 (centres undefined)	/	/	/	1.4	/	/
CCCCn1c(=O)c(CCC(=O)OCC(=O)NC(=O)NCCC(C)C)nc2ccccc21	-7.0	0.2	57.5	17.8	0.6	+
CCCCC(CC)Cn1c(N)c(C#N)c2nc3ccccc3nc21 (centres undefined)	-6.7	0.1	64.3*	-14.0	0.5	68.4*
Cc1ccc(S(=O)(=O)/N=C2/NC(=O)/C(=C\c3ccccc3)S2)cc1	/	/	/	11.9	/	/
COc1cc2sc3cc(NCC[C@@H]4CCCN4C)ccc3c(=O)c2cc1OC	/	/	/	-26.4	/	/
Cc1cccc(OCCN2C(=O)C(=O)c3cccc(C)c32)c1	-6.2	11.5	74.1	-6.2	0.8	1.1*
O=C(O)C1CCc2nc(NCc3ccccc3)nc(NCc3ccccc3)c2C1 (centres undefined)	/	/	/	18.0	/	/
COc1ccc(OC)c(S(=O)(=O)N2CCCCC2C(=O)N2CCN(c3ccccn3)CC2)c1 (centres undefined)	-3.0	-2.0	-3.0	38.3*	-23.4	5.2
COc1ccc2c(c1)c(=O)oc1c(C)c(OC(C)C(=O)N[C@@H](Cc3c[nH]c4ccc(O)cc34)C(=O)O)ccc12 (some centres undefined)	25.1	1.0	53.0*	2.4	3.5	81.9*
Clc1ccc(C2Nc3cccc4cccc(c34)N2)c(Cl)c1	/	/	/	29.2	/	/
CCOc1ccccc1OCC(=O)O	-4.9	-0.4	-6.8	22.4	0.8	-3.4
CC(=O)N1c2ccc(S(=O)(=O)N3CCCC3C(=O)Nc3ccc(C)cc3)cc2CC1C (centres undefined)	5.7	3.9	11.6*	2.6	-30.3	53.6
O=C(NC(=S)N1CCCCCC1)c1ccccc1Cl	-8.5	1.7	-6.4	44.0*	-2.9	-4.0
CN(C1CCCCC1)S(=O)(=O)c1ccc(=S)[nH]c1	/	/	/	58.3*	/	/
S=c1nc(NCCc2ccccc2Cl)c2ccccc2[nH]1	1.5	/	4.6	-103.7	-3.1	2.4
COc1ccccc1C(=O)NC(CCSC)C(=O)NC1CCCCCC1 (centres undefined)	8.2	-1.2	+	-13.1	-4.2	91.6
O=C1C(Nc2cccc(O)c2)=C(N2CCCCC2)C(=O)c2ccccc21	5.0	7.0	16.1	49.4*	5.1	6.4
O=C(CSc1ncnc2ccccc12)NCc1ccco1	5.8	4.2	7.2	43.8*	-2.8	11.9
Cc1cc(C)c2nc(NNC(=O)c3ccc(S(=O)(=O)N4CCc5ccccc5C4)cc3)sc2c1	-1.8	51.8*	-2.9	-109.2	-18.4	9.6
O=C(C[n+]1cc(Br)cc2ccccc21)c1ccc(Cl)cc1	-8.1	2.6	?	-28.4	7.3	?
Cc1ccc(S(=O)(=O)N2CC3(O)CN(C(=O)OC(C)C)N(C(=O)OC(C)C)CC3(OC(=O)NCc3ccco3)C2)cc1 (centres undefined)	/	/	/	-5.3	/	/
CNC(=O)c1c(NC(=O)c2ccco2)sc2c1CCCC2	-1.9	1.2	0.8	12.9	-8.7	-7.9
SMILES	HCV NS3 hel inh	core dimer inh	PABP polyA inh	MLLE-PAM2 inh	FID counter	eIF4H inh
N#C/C(=C/c1ccco1)C(N)=S	24.4	-4.0	51.5*	14.7	1.8	56.9*
O=C(O)c1cccc(Nc2cc(Cl)c3nonc3c2[N+](=O)[O-])c1	23.9	-4.1	-0.2	35.7	5.7	-0.7
CCOc1ccc(N2C(=O)CC(Sc3ccccc3C(=O)O)C2=O)c([N+](=O)[O-])c1 (centres undefined)	17.5	3.9	-5.0	40.5*	-19.9	-4.4
COc1cc(NC(=O)c2cccs2)c(C(=O)OCC(=O)NCc2ccco2)cc1OC	9.7	4.5	61.6*	-24.4	-10.4	89.4*
CCc1nnc(NCC(=O)N2CCc3ccccc32)s1	12.6	88.2*	7.3	-23.2	0.2	-4.6
CCOC(=O)N1CCC2(CC1)C(C#N)=C(N)Oc1c2c(C)nn1-c1cccc(Cl)c1	14.1	-1.4	71.7*	14.0	-27.8	71.4*
Cc1ccc(NC(=S)N(CCCN(C)C)Cc2cc3cc4c(cc3[nH]c2=O)OCO4)c(C)c1	-12.6	-0.2	-7.9	-22.6	44.4*	-4.1
O=C(NC(=S)N1CCCC1)c1ccccc1F	/	/	/	44.4*	/	/
Cn1c(=O)c2c(nc(C(O)c3ccccc3)n2C)n(C)c1=O (centres undefined)	/	/	/	10.6	/	/
O=C(O)c1ccc(N/N=C/c2ccc(-c3cccc(Cl)c3)o2)cc1	-8.2	-2.0	23.6	-6.9	-15.2	22.8
CN(C)Cc1csc(Nc2ccc(C(=O)c3ccccc3)cc2)n1	/	/	/	-2.1	/	/
COc1cc2sc(-c3ccc(S(C)(=O)=O)cc3)c(-c3ccc4c(c3)OCO4)c2cc1OC	/	/	/	-10.2	/	/
CCOc1ccc(C(=O)COC(=O)C2COc3ccccc3O2)cc1 (centres undefined)	/	/	/	-6.7	/	/
COc1ccc(C(=O)Cn2nc(CNc3ccc(Br)cc3)[n+]3c2CCCCC3)cc1	-40.6	-7.4	-3.8	1.4	22.5	-17.1
Cc1cccc(N2CCN(S(=O)(=O)c3ccc4c(c3)C(C)(C)C(=O)N4C)CC2)c1C	-7.3	46.6*	23.0	-7.5	-34.8	46.5
O=C(/C=C/c1ccco1)Nc1nc(-c2ccccc2)cs1	19.4	37.8	-1.3	-5.7	-10.0	52.7
CCCSc1nc(C)cc(C)c1S(C)(=O)=O	14.2	-1.6	78.5*	-3.6	-1.1	4.7*
CCC(=O)N/N=C/c1ccc(-c2ccc([N+](=O)[O-])cc2)o1	-1.5	2.0	7.1	-12.9	-1.6	-0.9
Cc1ccccc1CNC(=O)CCC(=O)N1CCOc2ccc(Cl)cc21	-3.2	-3.5	-2.5	-12.7	-26.0	-12.3
O=C(CSc1cn[nH]n1)Nc1ccc(O)c(C(=O)O)c1	-4.2	-2.3	8.7	38.3*	2.2	7.6
C=CCn1c(NC(=O)c2ccco2)c(S(=O)(=O)c2ccccc2)c2nc3ccccc3nc21	/	/	64.1*	/	/	61.8*
COc1cc(CNC[C@H]2O[C@@H](n3ccc(N)nc3=O)[C@H](O)[C@@H]2O)ccc1OCc1ccc(C)cc1	/	/	/	-2.8	/	/
COc1cc(NCCCn2cnc(C(=O)Nc3ccc(C)c(C)c3)n2)cc(OC)c1OC	/	/	/	17.8	/	/
CCN1C(=O)/C(=C2\SC(=S)N(c3c(C)n(C)n(-c4ccccc4)c3=O)C2=O)c2ccccc21	-1.2	1.4	4.4	44.2*	-2.0	0.1
CN(/N=C/c1c[nH]c2ccccc12)c1cnn(-c2ccc(F)c(Cl)c2)c(=O)c1Cl	9.0	-5.7	70.5*	-91.7	-0.2	77.6*
CCN(CC)CCn1c2ccccc2c2nc3ccc([N+](=O)[O-])cc3cc21	3.0	-3.3	-26.7	-36.3	43.9*	-26.2
C#CCOCCOCCOCCNc1nc(N2CCN(C(=O)C(Cc3cc4ccccc4[nH]3)n3cc(C(N)Cc4ccc(O)cc4)nn3)CC2)nc(N2CCN(C(=O)C(Cc3cc4ccccc4[nH]3)n3cc(C(N)Cc4ccc(O)cc4)nn3)CC2)n1 (centres undefined)	-14.1	/	-48.0	/	52.1*	-20.3
